Consider 25 molecules from ChEMBL document CHEMBL1135770, “Synthesis and transporter binding properties of 3beta-[4'-(phenylalkyl, -phenylalkenyl, and -phenylalkynyl)phenyl]tropane-2beta-carboxylic acid methyl esters: evidence of a remote phenyl binding domain on the dopamine transporter” (J Med Chem, 2002).

Test [1] has as its target T1, Norepinephrine transporter (Rattus norvegicus, UniProt Q9WTR4). The experiment in a line: Tested for the binding affinity towards Norepinephrine transporter in rat cerebral cortex by displacing [3H]nisoxetine radioligand. It is filed as tissue-based. In outline: (§1)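 Competition binding with 0.5 nM [³H]nisoxetine as final radioligand concentration.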
The target in test [2] is T2, Sodium-dependent serotonin transporter (Rattus norvegicus, UniProt P31652). The experiment in a line: Tested for the binding affinity towards Serotonin transporter in rat midbrain tissue by displacing [3H]paroxetine radioligand. It is filed as tissue-based. The gist of the method: (§2)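 Competition binding with 0.2 nM [³H]paroxetine as final radioligand concentration.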
T2 sequence (P31652 whole entry): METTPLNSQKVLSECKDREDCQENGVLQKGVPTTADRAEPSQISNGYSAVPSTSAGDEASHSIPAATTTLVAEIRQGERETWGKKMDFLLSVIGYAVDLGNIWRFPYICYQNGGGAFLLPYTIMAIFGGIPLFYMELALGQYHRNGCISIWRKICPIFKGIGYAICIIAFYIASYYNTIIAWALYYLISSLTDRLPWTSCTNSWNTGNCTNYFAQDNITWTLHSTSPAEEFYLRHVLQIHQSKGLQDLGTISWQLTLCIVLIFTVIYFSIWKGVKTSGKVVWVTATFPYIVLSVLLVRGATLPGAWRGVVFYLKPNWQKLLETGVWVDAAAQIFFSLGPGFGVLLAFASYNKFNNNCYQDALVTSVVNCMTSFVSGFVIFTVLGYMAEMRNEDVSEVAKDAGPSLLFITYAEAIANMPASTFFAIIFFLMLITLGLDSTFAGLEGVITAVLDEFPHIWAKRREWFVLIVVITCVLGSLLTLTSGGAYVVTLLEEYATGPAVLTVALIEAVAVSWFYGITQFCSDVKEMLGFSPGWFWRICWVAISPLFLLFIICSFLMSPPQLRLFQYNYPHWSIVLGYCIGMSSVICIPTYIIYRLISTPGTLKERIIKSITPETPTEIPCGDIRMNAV

For test [3], the target named is T1, Norepinephrine transporter. Put plainly: 50% Inhibition against Norepinephrine transporter in rat cerebral cortex by displacing [3H]nisoxetine radioligand. In kind it is tissue-based. The gist of the method:
as §1

Test [4] concerns the target Sodium-dependent dopamine transporter (Rattus norvegicus, UniProt P23977). Put plainly: 50% Inhibition against dopamine transporter (DAT) in rat striatal tissue by displacing [3H]WIN-35428 radioligand. It is filed as tissue-based, Striatum. In outline: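 Competition binding with 0.5 nM [³H]WIN35,428 as final radioligand concentration.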
Test [5] deals with T2, Sodium-dependent serotonin transporter. The experiment in a line: 50% Inhibition against Serotonin transporter in rat midbrain tissue by displacing [3H]paroxetine radioligand. In kind it is tissue-based. In outline:
as §2

T1 sequence (Q9WTR4 whole entry): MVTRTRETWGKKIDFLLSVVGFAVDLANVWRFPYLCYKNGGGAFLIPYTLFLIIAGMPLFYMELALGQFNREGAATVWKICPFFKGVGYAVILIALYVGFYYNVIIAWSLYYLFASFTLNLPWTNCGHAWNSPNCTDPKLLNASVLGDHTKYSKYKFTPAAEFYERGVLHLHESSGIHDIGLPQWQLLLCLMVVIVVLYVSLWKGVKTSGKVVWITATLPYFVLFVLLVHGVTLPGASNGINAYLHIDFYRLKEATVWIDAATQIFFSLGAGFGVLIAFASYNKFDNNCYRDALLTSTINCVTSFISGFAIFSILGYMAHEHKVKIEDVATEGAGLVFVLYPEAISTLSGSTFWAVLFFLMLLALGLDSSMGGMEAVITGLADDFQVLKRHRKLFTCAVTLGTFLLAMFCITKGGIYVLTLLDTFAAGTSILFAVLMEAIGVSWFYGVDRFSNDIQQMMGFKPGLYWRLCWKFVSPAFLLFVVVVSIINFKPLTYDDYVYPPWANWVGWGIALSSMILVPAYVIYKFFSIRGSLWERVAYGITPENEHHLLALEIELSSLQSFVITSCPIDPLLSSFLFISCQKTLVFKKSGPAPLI
Sodium-dependent dopamine transporter, sequence (P23977 whole entry): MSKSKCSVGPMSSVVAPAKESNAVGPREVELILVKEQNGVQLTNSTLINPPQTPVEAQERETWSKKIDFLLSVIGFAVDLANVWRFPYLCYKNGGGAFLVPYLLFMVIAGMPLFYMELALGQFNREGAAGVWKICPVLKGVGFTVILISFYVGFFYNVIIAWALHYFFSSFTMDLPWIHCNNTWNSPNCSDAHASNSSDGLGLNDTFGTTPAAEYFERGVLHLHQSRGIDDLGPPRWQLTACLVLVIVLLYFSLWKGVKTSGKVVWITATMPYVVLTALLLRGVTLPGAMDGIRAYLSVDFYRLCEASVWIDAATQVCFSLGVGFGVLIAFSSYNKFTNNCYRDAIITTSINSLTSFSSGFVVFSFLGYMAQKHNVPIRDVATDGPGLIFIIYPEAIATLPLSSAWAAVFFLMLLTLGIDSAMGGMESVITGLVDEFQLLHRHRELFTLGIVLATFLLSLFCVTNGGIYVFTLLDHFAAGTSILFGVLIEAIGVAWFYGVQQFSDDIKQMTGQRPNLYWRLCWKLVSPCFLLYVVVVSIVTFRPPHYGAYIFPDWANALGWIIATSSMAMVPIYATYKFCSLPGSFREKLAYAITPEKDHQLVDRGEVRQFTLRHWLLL

The molecule `COC(=O)[C@@H]1C2CC[C@H](C[C@@H]1c1ccccc1)N2C` showed a Ki in test [1] of 55 nM.
`COC(=O)C1[C@@H](c2ccc(CCCCc3ccccc3)cc2)CC2CC[C@H]1N2C` (stereo partly specified): the figures for the Ki in test [2] and in test [1] were 439 nM and 1390 nM, respectively. Also, the IC50 turned out to be 2310 nM in test [3], 228 nM in test [4] and 4820 nM in test [5].
For `CCCc1ccc([C@H]2CC3CC[C@H](C2C(=O)OC)N3C)cc1` (stereo partly specified) the same measures were 6.4 nM, 2360 nM, 3920 nM, 68.5 nM and 70.4 nM.
For `COC(=O)C1[C@@H](c2ccc3ccccc3c2)CC2CC[C@H]1N2C` (stereo partly specified) the same measures were 0.07 nM, 12.7 nM, 21.1 nM, 0.51 nM and 0.8 nM.
For `C=Cc1ccc([C@H]2CC3CC[C@H](C2C(=O)OC)N3C)cc1` (stereo partly specified) the same measures were 0.86 nM, 47 nM, 78 nM, 1.24 nM and 9.5 nM.
As for `CC#Cc1ccc([C@H]2CC3CC[C@H](C2C(=O)OC)N3C)cc1` (stereo partly specified), the Ki was found to be 1.43 nM in test [2] and 494 nM in test [1]. Moreover, the figures for the IC50 in test [3], in test [4] and in test [5] were 820 nM, 2.37 nM and 15.7 nM, respectively.
For `COC(=O)C1[C@@H](c2ccc(C#CCCCCO)cc2)CC2CC[C@H]1N2C` (stereo partly specified) the same measures were 75 nM, 5720 nM, 9500 nM, 57 nM and 828 nM.
For `COC(=O)C1[C@@H](c2ccc(C#CCc3ccccc3)cc2)CC2CC[C@H]1N2C` (stereo partly specified) the same measures were 1.19 nM, 16.5 nM, 27.4 nM, 1.82 nM and 13.1 nM.
For `COC(=O)C1[C@@H](c2ccc(C#Cc3ccccc3)cc2)CC2CC[C@H]1N2C` (stereo partly specified) the same measures were 4.3 nM, 209 nM, 347 nM, 3.7 nM and 46.8 nM.
Consider `COC(=O)C1[C@@H](c2ccc(C#CCCc3ccccc3)cc2)CC2CC[C@H]1N2C` (stereo partly specified), for which the Ki amounted to 198 nM in test [2] and 885 nM in test [1]. Besides, the results for the half-inhibitory concentration (IC50) in test [3], in test [4] and in test [5] were 1470 nM, 6.28 nM and 2180 nM, respectively.
Consider `COC(=O)C1C(c2ccc3ccccc3c2)CC2CC[C@H]1N2C` (stereo partly specified), for which the Ki in test [2] is 1.05 nM; in test [1], 42.3 nM. In addition, the IC50 is 70.2 nM in test [3], 1.1 nM in test [4] and 11.4 nM in test [5].
For `COC(=O)C1[C@@H](c2ccc(C#CCCCc3ccccc3)cc2)CC2CC[C@H]1N2C` (stereo partly specified) the same measures were 122 nM, 2680 nM, 4450 nM, 300 nM and 1340 nM.
For `COC(=O)C1[C@@H](c2ccc(-c3ccccc3)cc2)CC2CC[C@H]1N2C` (stereo partly specified) the same measures were 8.7 nM, 892 nM, 1480 nM, 15.6 nM and 95.8 nM.
For `COC(=O)C1[C@@H](c2ccc(CCc3ccccc3)cc2)CC2CC[C@H]1N2C` (stereo partly specified), the results for the Ki in test [2] and in test [1] were 21.3 nM and 6.5 nM, respectively. Besides, the results for the IC50 in test [3], in test [4] and in test [5] were 10.8 nM, 5.14 nM and 234 nM, respectively.
For `COC(=O)C1[C@@H](c2ccc(CCCc3ccccc3)cc2)CC2CC[C@H]1N2C` (stereo partly specified) the same measures were 113 nM, 8500 nM, 14200 nM, 351 nM and 1240 nM.
For the molecule `C=C(c1ccccc1)c1ccc([C@H]2CC3CC[C@H](C2C(=O)OC)N3C)cc1` (stereo partly specified), the Ki was found to be 246 nM in test [2] and 4260 nM in test [1]. The half-inhibitory concentration (IC50) in test [3] was 7060 nM; in test [4], 474 nM; in test [5], 2710 nM.
In the case of `COC(=O)C1[C@@H](c2ccc(Cc3ccccc3)cc2)CC2CC[C@H]1N2C` (stereo partly specified), the Ki worked out at 658 nM in test [2] and 606 nM in test [1]. Further, the IC50 in test [3] is 6670 nM; in test [4], 526 nM; in test [5] it was 7240 nM.
For `COC(=O)C1[C@@H](c2ccc(/C=C/Cc3ccccc3)cc2)CC2CC[C@H]1N2C` (stereo partly specified) the same measures were 71 nM, 759 nM, 1250 nM, 15.8 nM and 781 nM.
On to `COC(=O)C1[C@@H](c2ccc(/C=C\c3ccccc3)cc2)CC2CC[C@H]1N2C` (stereo partly specified), for which the IC50 in test [4] stood at 11.7 nM.
Consider `COC(=O)C1[C@@H](c2ccc(/C=C/c3ccccc3)cc2)CC2CC[C@H]1N2C` (stereo partly specified), for which the results for the inhibitory constant (Ki) in test [2] and in test [1] were 30.5 nM and 1180 nM, respectively. Moreover, the half-inhibitory concentration (IC50) in test [3] was 1960 nM; in test [4], 3.09 nM; in test [5], 335 nM.
For `C/C=C\c1ccc([C@H]2CC3CC[C@H](C2C(=O)OC)N3C)cc1` (stereo partly specified) the same measures were 1.04 nM, 958 nM, 1590 nM, 5.29 nM and 11.4 nM.
For the molecule `COC(=O)C1C2CC[C@H](C[C@H]1c1ccc(C)cc1)N2C` (stereo partly specified), the IC50 in test [3] turned out to be 60 nM. The Ki in test [1] was 36 nM.
Consider `C#Cc1ccc([C@H]2CC3CC[C@H](C2C(=O)OC)N3C)cc1` (stereo partly specified), for which the values for the Ki in test [2] and in test [1] were 0.4 nM and 50.1 nM, respectively. Moreover, the IC50 amounted to 83.2 nM in test [3], 1.2 nM in test [4] and 4.4 nM in test [5].
On to `CCc1ccc([C@H]2C[C@H]3CCC(C2C(=O)OC)N3C)cc1` (stereo partly specified), for which the Ki was determined as 2.58 nM in test [2] and 2360 nM in test [1].
Consider `COC(=O)C1=C(c2ccc3ccccc3c2)CC2CCC1N2C` (stereo unspecified), for which the values for the Ki in test [2] and in test [1] were 31.4 nM and 224 nM, respectively. The IC50 in test [3] was 372 nM; in test [4] it was 5.17 nM; in test [5], 345 nM.
